From ChEMBL document CHEMBL4725484, “Oxetanyl Sulfoxide MMS-350 Ameliorates Pulmonary Fibrosis In Vitro, In Vivo, and Ex Vivo” (ACS Med Chem Lett, 2020)
The source made the active and inactive calls. No cut-off for these calls is given here.

How the values were obtained:
[1] = system: Primary lung fibroblast; experiment: Antifibrotic activity against TGFbeta1-induced fibrosis in human primary lung fibroblasts assessed as decrease in COL1A1 expression level at 91 to 500 ug/ml measured after 48 hrs by qRT-PCR analysis; assay type: functional, tissue-based; conditions: dose microg/ml 500, time 48.0 hrs, in the assay text read “at 500 ug/ml” for “at 91 to 500 ug/ml”
Summary of the method: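 Primary fibroblasts were treated for 48 h with TGFβ1 with or without compound (500 μg/mL). Extracted RNA was used for real-time PCR of COL1A1. N = 4, mean ± SD.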

[2] = system: Primary lung fibroblast; experiment: Antifibrotic activity against TGFbeta1-induced fibrosis in human primary lung fibroblasts assessed as decrease in alpha-SMA protein level at 10 to 60 ug/ml measured after 72 hrs by immunoblotting analysis; assay type: functional, tissue-based; conditions: dose microg/ml 10-60, time 72.0 hrs
Summary of the method: (§1)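 Primary human fibroblasts were exposed for 72 h to vehicle (DMSO), TGFβ1, or TGFβ1 plus compound at the indicated concentrations. Fibrotic factors in cell lysates and conditioned medium were detected by immunoblotting, with GAPDH as internal control.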

[3] = system: Primary lung fibroblast; experiment: Antifibrotic activity against TGFbeta1-induced fibrosis in human primary lung fibroblasts assessed as decrease in IGFBP-3 protein level at 10 to 60 ug/ml measured after 72 hrs by immunoblotting analysis; assay type: functional, tissue-based; conditions: dose microg/ml 10-60, time 72.0 hrs; summary of the method: as §1
[4] = system: Primary lung fibroblast; experiment: Antifibrotic activity against TGFbeta1-induced fibrosis in human primary lung fibroblasts assessed as decrease in CTGF protein level at 10 to 60 ug/ml measured after 72 hrs by immunoblotting analysis; assay type: functional, tissue-based; conditions: dose microg/ml 10-60, time 72.0 hrs; summary of the method: as §1
[5] = system: Primary lung fibroblast; experiment: Antifibrotic activity against TGFbeta1-induced fibrosis in human primary lung fibroblasts assessed as decrease in collagen type-1 protein level at 10 to 60 ug/ml measured after 72 hrs by immunoblotting analysis; assay type: functional, tissue-based; conditions: dose microg/ml 10-60, time 72.0 hrs; summary of the method: as §1
[6] = system: Primary lung fibroblast; experiment: Antifibrotic activity against TGFbeta1-induced fibrosis in human primary lung fibroblasts assessed as decrease in fibronectin protein level at 10 to 60 ug/ml measured after 72 hrs by immunoblotting analysis; assay type: functional, tissue-based; conditions: dose microg/ml 10-60, time 72.0 hrs; summary of the method: as §1
[7] = system: Primary lung fibroblast; experiment: Antifibrotic activity in human primary lung fibroblasts assessed as decrease in IGFBP-3 protein level at 500 ug/ml measured after 72 hrs by immunoblotting analysis; assay type: functional, tissue-based; conditions: dose 500.0 µg/ml
Summary of the method: (§2)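 Primary human fibroblasts received vehicle, 10 ng/mL TGFβ1, 500 μg/mL compound, or TGFβ1 plus compound for 72 h. Vehicles were 4 mM HCl/0.1% BSA for TGFβ1 and 1× PBS for compound. Cell lysates and conditioned medium were immunoblotted with GAPDH as internal control. Densitometry is expressed as mean relative change versus vehicle or internal control ± SDEV, N = 3.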

[8] = system: Primary lung fibroblast; experiment: Antifibrotic activity against TGFbeta1-induced fibrosis in human primary lung fibroblasts assessed as decrease in IGFBP-3 protein level at 500 ug/ml treated at 30 mins to 6 hrs post TGFbeta1 stimulation by immunoblotting analysis; assay type: functional, tissue-based; conditions: dose 500.0 µg/ml, time 6.5 hrs
Summary of the method: (§3)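 Therapeutic-timing design in fibroblasts: 500 μg/mL compound was added together with 10 ng/mL TGFβ1 or 30 min to 6 h after TGFβ1. Profibrotic factors were then assessed by immunoblotting.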

[9] = system: Primary lung fibroblast; experiment: Antifibrotic activity in human primary lung fibroblasts assessed as decrease in collagen type-1 protein level at 500 ug/ml measured after 72 hrs by immunoblotting analysis; assay type: functional, tissue-based; conditions: dose 500.0 µg/ml; summary of the method: as §2
[10] = system: Zone of skin; experiment: Antifibrotic activity against TGFbeta1-induced dermal fibrosis in human skin assessed as reduction in CTGF expression level stimulated with TGFbeta1 for 24 hrs followed by compound treatment at 500 ug/ml measured after 24 hrs by QRT-PCR analysis; assay type: functional, tissue-based; conditions: Skin of body, dose 500.0 µg/ml
Summary of the method: (§4)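 Human skin in organ culture was treated with vehicle (1× PBS) or 10 ng/mL TGFβ1, then given 500 μg/mL compound 24 h later. CTGF expression in whole skin was read 24 h after compound addition. COL1A1 and FN expression in whole skin were read 72 h after compound addition.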

[11] = system: Zone of skin; experiment: Antifibrotic activity against TGFbeta1-induced dermal fibrosis in human skin assessed as reduction in COL1A1 expression level stimulated with TGFbeta1 for 24 hrs followed by compound treatment at 500 ug/ml measured after 72 hrs by qRT-PCR analysis; assay type: functional, tissue-based; conditions: Skin of body, dose 500.0 µg/ml; summary of the method: as §4
[12] = system: Zone of skin; experiment: Antifibrotic activity against TGFbeta1-induced dermal fibrosis in human skin assessed as reduction in fibronectin expression level stimulated with TGFbeta1 for 24 hrs followed by compound treatment at 500 ug/ml measured after 72 hrs by qRT-PCR analysis; assay type: functional, tissue-based; conditions: Skin of body, dose 500.0 µg/ml; summary of the method: as §4
[13] = Lipophilicity, log P of the compound; assay type: physicochemical; conditions: octanol/water
[14] = system: Primary lung fibroblast; experiment: Antifibrotic activity in human primary lung fibroblasts assessed as decrease in fibronectin protein level at 500 ug/ml measured after 72 hrs by immunoblotting analysis; assay type: functional, tissue-based; conditions: dose 500.0 µg/ml; summary of the method: as §2
[15] = system: Primary lung fibroblast; experiment: Antifibrotic activity against TGFbeta1-induced fibrosis in human primary lung fibroblasts assessed as decrease in IGFBP-3 protein level at 500 ug/ml measured after 72 hrs by immunoblotting analysis; assay type: functional, tissue-based; conditions: dose 500.0 µg/ml; summary of the method: as §2
[16] = system: Primary lung fibroblast; experiment: Antifibrotic activity against TGFbeta1-induced fibrosis in human primary lung fibroblasts assessed as decrease in fibronectin protein level at 500 ug/ml measured after 72 hrs by immunoblotting analysis; assay type: functional, tissue-based; conditions: dose 500.0 µg/ml; summary of the method: as §2
[17] = Solubility of the compound in water; assay type: physicochemical; conditions: buffer
[18] = system: Mus musculus; experiment: Antifibrotic activity against bleomycin-induced C57BL/6J mouse lung fibrosis model at 2%, po via gavage administered as single dose measured after 14 days by hematoxylin and eosin staining based microscopic analysis; assay type: functional, organism-based; conditions: time day 14
Summary of the method: (§5)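 Mouse groups received PBS, bleomycin, or bleomycin plus 2% compound. Lung histology was assessed 14 days post-treatment. Lung COL1A2 mRNA was measured at 5 days, normalized to GAPDH. Lung hydroxyproline (total collagen) was measured at 14 days. Data are mean ± SD.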

[19] = system: Primary lung fibroblast; experiment: Antifibrotic activity in human primary lung fibroblasts assessed as decrease in alpha-SMA protein level at 500 ug/ml measured after 72 hrs by immunoblotting analysis; assay type: functional, tissue-based; conditions: dose 500.0 µg/ml; summary of the method: as §2
[20] = system: Mus musculus; experiment: Antifibrotic activity against bleomycin-induced C57BL/6J mouse lung fibrosis model assessed as reduction in COL1A2 mRNA level at 2%, po via gavage administered as single dose measured within 5 days by qRT-PCR analysis; assay type: functional, organism-based; conditions: time day <=5; summary of the method: as §5
[21] = system: Primary lung fibroblast; experiment: Antifibrotic activity against TGFbeta1-induced fibrosis in human primary lung fibroblasts assessed as decrease in CTGF protein level at 500 ug/ml measured after 72 hrs by immunoblotting analysis; assay type: functional, tissue-based; conditions: dose 500.0 µg/ml; summary of the method: as §2
[22] = system: Primary lung fibroblast; experiment: Antifibrotic activity against TGFbeta1-induced fibrosis in human primary lung fibroblasts assessed as decrease in alpha-SMA protein level at 500 ug/ml measured after 72 hrs by immunoblotting analysis; assay type: functional, tissue-based; conditions: dose 500.0 µg/ml; summary of the method: as §2
[23] = system: Primary lung fibroblast; experiment: Antifibrotic activity against TGFbeta1-induced fibrosis in human primary lung fibroblasts assessed as decrease in alpha-SMA protein level at 500 ug/ml treated at 30 mins to 6 hrs post TGFbeta1 stimulation by immunoblotting analysis; assay type: functional, tissue-based; conditions: dose 500.0 µg/ml, time 6.5 hrs; summary of the method: as §3
[24] = system: Primary lung fibroblast; experiment: Antifibrotic activity against TGFbeta1-induced fibrosis in human primary lung fibroblasts assessed as decrease in CTGF protein level at 500 ug/ml treated at 30 mins to 6 hrs post TGFbeta1 stimulation by immunoblotting analysis; assay type: functional, tissue-based; conditions: dose 500.0 µg/ml, time 6.5 hrs; summary of the method: as §3
[25] = system: Primary lung fibroblast; experiment: Antifibrotic activity in against TGFbeta1-induced fibrosis in human primary lung fibroblasts assessed as decrease in collagen type-1 protein level at 500 ug/ml treated at 30 mins to 6 hrs post TGFbeta1 stimulation by immunoblotting analysis; assay type: functional, tissue-based; conditions: dose 500.0 µg/ml, time 6.5 hrs; summary of the method: as §3
[26] = system: Primary lung fibroblast; experiment: Antifibrotic activity against TGFbeta1-induced fibrosis in human primary lung fibroblasts assessed as decrease in TGFbeta1-induced fibronectin protein level at 500 ug/ml treated at 30 mins to 6 hrs post TGFbeta1 stimulation by immunoblotting analysis; assay type: functional, tissue-based; conditions: dose 500.0 µg/ml, time 6.5 hrs; summary of the method: as §3
[27] = system: Mus musculus; experiment: Antifibrotic activity against bleomycin-induced C57BL/6J mouse lung fibrosis model assessed as reduction in hydroxyproline level in lung at 2%, po via gavage administered as single dose measured on 14 days by hydroxyproline assay; assay type: functional, organism-based; conditions: time day 14; summary of the method: as §5
[28] = Toxicity in bleomycin-induced C57BL/6J mouse lung fibrosis model assessed as improvement in mouse survival relative to control; conditions: in vivo
[29] = system: Primary lung fibroblast; experiment: Antifibrotic activity against TGFbeta1-induced fibrosis in human primary lung fibroblasts assessed as decrease in collagen type-1 protein level at 500 ug/ml measured after 72 hrs by immunoblotting analysis; assay type: functional, tissue-based; conditions: dose 500.0 µg/ml; summary of the method: as §2
[30] = system: Primary lung fibroblast; experiment: Antifibrotic activity in human primary lung fibroblasts assessed as decrease in CTGF protein level at 500 ug/ml measured after 72 hrs by immunoblotting analysis; assay type: functional, tissue-based; conditions: dose 500.0 µg/ml; summary of the method: as §2

Structure (SMILES): [O-][S+](CC1(F)COC1)c1cccc(F)c1 (racemic)
- Activity [1]: Active

Structure (SMILES): CC1(C[S+]([O-])c2ccccc2)COC1 (racemic)
- Activity [2]: Active
- Activity [3]: Active
- Activity [4]: Active
- Activity [5]: Active
- Activity [6]: Active

Structure (SMILES): CC1(C[S+]([O-])CC2(C)COC2)COC1
- Activity [7]: Active
- Activity [8]: Active
- Activity [9]: Active
- Activity [10]: Active
- Activity [11]: Active
- Activity [12]: Active
- logP [13]: -0.7
- Activity [14]: Active
- Activity [15]: Active
- Activity [16]: Active
- solubility [17]: Soluble
- Activity [18]: Active
- Activity [19]: Active
- Activity [20]: Active
- Activity [21]: Active
- Activity [22]: Active
- Activity [23]: Active
- Activity [24]: Active
- Activity [25]: Active
- Activity [26]: Active
- Activity [27]: Active
- Activity [28]: 87.5%
- Activity [29]: Active
- Activity [30]: Active
